Reference: ChEMBL document CHEMBL4184151, “In-cell production of a genetically-encoded library based on the θ-defensin RTD-1 using a bacterial expression system” (Bioorg Med Chem, 2018)
Residues, ends and D or L forms follow the SMILES beside them.

Assays:
[1] = biological target: T1, Lethal factor (Bacillus anthracis, UniProt P15917); assay: Inhibition of Bacillus anthracis lethal factor protease using substrate containing CyPet and YPet linked by RRKKVYPYPMEGTIA sequence preincubated for 30 mins followed by substrate addition measured every 2 mins for 3 hrs by FRET assay
T1 sequence (P15917 whole entry): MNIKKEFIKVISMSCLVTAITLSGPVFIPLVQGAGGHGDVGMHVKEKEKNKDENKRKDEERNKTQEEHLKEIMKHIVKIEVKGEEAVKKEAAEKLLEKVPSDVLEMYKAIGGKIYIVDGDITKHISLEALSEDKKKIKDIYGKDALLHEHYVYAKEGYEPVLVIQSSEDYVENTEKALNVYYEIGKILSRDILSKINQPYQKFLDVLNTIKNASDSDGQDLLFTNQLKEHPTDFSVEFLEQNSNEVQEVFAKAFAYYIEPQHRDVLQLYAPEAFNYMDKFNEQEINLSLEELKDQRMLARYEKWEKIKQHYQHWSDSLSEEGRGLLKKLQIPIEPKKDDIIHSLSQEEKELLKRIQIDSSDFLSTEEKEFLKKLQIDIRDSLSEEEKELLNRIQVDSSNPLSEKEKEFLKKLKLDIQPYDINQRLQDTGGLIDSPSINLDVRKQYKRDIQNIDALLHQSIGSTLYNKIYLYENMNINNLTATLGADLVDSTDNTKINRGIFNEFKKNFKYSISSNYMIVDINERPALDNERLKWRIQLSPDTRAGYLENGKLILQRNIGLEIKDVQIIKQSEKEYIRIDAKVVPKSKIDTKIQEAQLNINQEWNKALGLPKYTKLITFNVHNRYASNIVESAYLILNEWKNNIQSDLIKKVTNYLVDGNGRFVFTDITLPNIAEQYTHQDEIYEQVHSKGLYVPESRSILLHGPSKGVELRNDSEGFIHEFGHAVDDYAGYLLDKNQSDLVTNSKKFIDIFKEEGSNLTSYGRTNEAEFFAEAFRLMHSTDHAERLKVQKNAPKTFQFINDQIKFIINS
In short: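 Purified LF (50 nM) in pH 7.2 buffer (10 μM CaCl2, 10 μM MgCl2, 20 μM ZnCl2, 20 mM sodium phosphate, 100 mM NaCl) preincubated at room temperature with inhibitor (1 nM–10 μM). FRET substrate added to 10 nM final. Read at 405 nm excitation, 535 nm intensity ratio It/I0. Initial velocities were normalised to uninhibited LF, and IC50 came from a variable-slope log(inhibitor)–response fit.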

[2] = biological target: T1, Lethal factor; assay: Non-competitive inhibition of Bacillus anthracis lethal factor protease using substrate containing CyPet and YPet linked by RRKKVYPYPMEGTIA sequence preincubated for 30 mins followed by substrate addition measured every 2 mins for 3 hrs by FRET assay
In short: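 Ki was derived from the IC50 with the non-competitive tight-binding relation Ki = IC50 − E0/2, where E0 is the enzyme concentration (50 nM LF). The IC50 comes from the FRET assay: pH 7.2 Ca/Mg/Zn phosphate–NaCl buffer, inhibitor 1 nM–10 μM, 10 nM substrate, 405 nm excitation, 535 nm read, initial velocities fitted to a variable-slope curve.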

Structure (SMILES)	IC50 [1] [nM]	Ki [2] [nM]
CC[C@H](C)[C@H](NC(=O)[C@H](CS)NC(=O)[C@H](CCCNC(=N)N)NC(=O)[C@H](CS)NC(=O)[C@@H](NC(=O)CNC(=O)[C@H](Cc1cnc[nH]1)NC(=O)[C@H](CC(C)C)NC(=O)[C@H](CS)NC(=O)[C@H](C)NC(=O)[C@H](CS)NC(=O)[C@H](CCCNC(=N)N)NC(=O)[C@H](CS)NC(=O)[C@H](Cc1ccccc1)NC(=O)CN)C(C)C)C(=O)N[C@@H](CS)C(=O)N[C@H](C(=O)N[C@@H](CCCNC(=N)N)C(=O)O)[C@@H](C)O (H-GFCRCACLHGVCRCICTR-OH)	971	946
CC[C@H](C)[C@H](NC(=O)[C@H](CS)NC(=O)[C@H](CCCNC(=N)N)NC(=O)[C@H](CS)NC(=O)[C@@H](NC(=O)CNC(=O)[C@H](CCCNC(=N)N)NC(=O)[C@H](CCCNC(=N)N)NC(=O)[C@H](CS)NC(=O)[C@H](CC(C)C)NC(=O)[C@H](CS)NC(=O)[C@H](CCCNC(=N)N)NC(=O)[C@H](CS)NC(=O)[C@H](Cc1ccccc1)NC(=O)CN)C(C)C)C(=O)N[C@@H](CS)C(=O)N[C@H](C(=O)N[C@@H](CCCNC(=N)N)C(=O)O)[C@@H](C)O (H-GFCRCLCRRGVCRCICTR-OH)	406	381
CC[C@H](C)[C@H](NC(=O)[C@H](CS)NC(=O)[C@H](CC(=O)O)NC(=O)[C@H](CS)NC(=O)[C@H](CO)NC(=O)[C@H](CO)NC(=O)[C@H](CCCNC(=N)N)NC(=O)CNC(=O)[C@H](CS)NC(=O)[C@H](Cc1ccccc1)NC(=O)[C@H](CS)NC(=O)[C@H](CCCNC(=N)N)NC(=O)[C@H](CS)NC(=O)[C@H](Cc1ccccc1)NC(=O)CN)C(=O)N[C@@H](CS)C(=O)N[C@H](C(=O)N[C@@H](CCCNC(=N)N)C(=O)O)[C@@H](C)O (H-GFCRCFCGRSSCDCICTR-OH)	1200	1170
CC[C@H](C)[C@H](NC(=O)[C@H](CS)NC(=O)[C@H](Cc1c[nH]c2ccccc12)NC(=O)[C@H](CS)NC(=O)CNC(=O)[C@H](Cc1ccc(O)cc1)NC(=O)[C@H](CCCNC(=N)N)NC(=O)[C@H](CO)NC(=O)[C@H](CS)NC(=O)[C@@H]1CCCN1C(=O)[C@H](CS)NC(=O)[C@H](CCCNC(=N)N)NC(=O)[C@H](CS)NC(=O)[C@H](Cc1ccccc1)NC(=O)CN)C(=O)N[C@@H](CS)C(=O)N[C@H](C(=O)N[C@@H](CCCNC(=N)N)C(=O)O)[C@@H](C)O (H-GFCRCPCSRYGCWCICTR-OH)	971	946
